Assay [1] concerns the target T1, Adenosine receptor A1 (Homo sapiens) (UniProt P30542).
T1 sequence (whole entry): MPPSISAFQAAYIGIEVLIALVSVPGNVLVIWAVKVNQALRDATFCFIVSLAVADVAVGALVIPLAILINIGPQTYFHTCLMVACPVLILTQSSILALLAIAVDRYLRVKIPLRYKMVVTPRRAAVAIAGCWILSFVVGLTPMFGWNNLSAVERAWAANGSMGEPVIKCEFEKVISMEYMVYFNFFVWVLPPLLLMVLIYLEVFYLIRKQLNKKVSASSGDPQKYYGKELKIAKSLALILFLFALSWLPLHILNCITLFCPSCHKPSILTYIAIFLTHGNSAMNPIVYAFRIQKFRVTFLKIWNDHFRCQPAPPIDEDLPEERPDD
Description: Agonist activity at human adenosine A1 receptor expressed in CHO cell membranes by [35S]GTPgammaS binding assay relative to 100 uM CPA. The class given is functional. The method, boiled down:
(§1)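 CHO-hA1 membrane homogenates (3 µg) equilibrated 30 min at 25 °C in 50 mM Tris, 100 mM NaCl, 5 mM MgCl2, 1 mM EDTA, 1 mM DTT, 0.05% BSA, pH 7.4, with 3 µM GDP, saponin and ligand over a concentration range. [35S]GTPγS then added (final 0.3 nM) and incubated 90 min at 25 °C. Filtration on GF/B, ice-cold washes, scintillation counting. n = 3.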
For orientation: GTPγS is a poorly hydrolysed GTP analogue; its binding reports G protein activation.

Assay [2] has as its target Adenosine receptors; A1 & A3 (Homo sapiens) (UniProt P30542+P0DMS8). The assay can be described thus: Selectivity for human adenosine A1 receptor expressed in CHO cell membranes over human adenosine A3 receptor expressed in CHO cell membrane. Format: cell-based.
In assay [3] the target is Adenosine receptor A2a (Homo sapiens) (UniProt P29274). Description: Displacement of [3H]ZM241385 from human adenosine A2A receptor expressed in HEK293 cell membranes at 1 uM by competition association assay. In general terms: Loss of bound radioactivity is the signal in a displacement assay; it reports binding, not function.
Sequence of Adenosine receptor A2a (Homo sapiens) (P29274 whole entry): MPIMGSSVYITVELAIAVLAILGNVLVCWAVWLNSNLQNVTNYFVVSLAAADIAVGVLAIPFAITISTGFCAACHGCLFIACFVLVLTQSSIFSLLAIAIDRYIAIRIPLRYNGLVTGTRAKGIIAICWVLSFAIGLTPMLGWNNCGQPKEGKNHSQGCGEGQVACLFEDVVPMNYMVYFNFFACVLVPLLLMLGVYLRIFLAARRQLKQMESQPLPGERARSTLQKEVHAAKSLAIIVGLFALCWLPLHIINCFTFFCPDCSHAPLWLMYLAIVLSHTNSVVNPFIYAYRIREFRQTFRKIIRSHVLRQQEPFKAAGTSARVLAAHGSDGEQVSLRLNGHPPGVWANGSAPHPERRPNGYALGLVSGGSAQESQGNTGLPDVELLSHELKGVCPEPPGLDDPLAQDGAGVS
The target in assay [4] is T2, Adenosine receptor A2b (Homo sapiens) (UniProt P29275).
T2 sequence (whole entry): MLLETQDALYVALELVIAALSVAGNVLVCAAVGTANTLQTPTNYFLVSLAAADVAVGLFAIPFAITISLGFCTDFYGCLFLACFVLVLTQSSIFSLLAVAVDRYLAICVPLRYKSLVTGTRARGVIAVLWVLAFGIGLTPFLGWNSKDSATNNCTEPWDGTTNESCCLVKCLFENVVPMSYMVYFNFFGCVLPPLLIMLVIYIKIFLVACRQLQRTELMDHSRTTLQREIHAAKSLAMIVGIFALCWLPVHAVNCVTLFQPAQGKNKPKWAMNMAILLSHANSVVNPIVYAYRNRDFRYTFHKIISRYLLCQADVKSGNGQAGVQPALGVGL
The assay can be described thus: Displacement of [3H]PSB603 from human adenosine A2B receptor expressed in CHO cell membranes at 1 uM by competition association assay. The method, boiled down:
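Single-point test at 1 µM measuring percent displacement of specific [3H]PSB603 binding on CHO membranes stably expressing human A2B receptors.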

The target in assay [5] is T1, Adenosine receptor A1 (Homo sapiens). Description: Displacement of [3H]DPCPX from human adenosine A1 receptor expressed in CHO cell membranes at 1 uM by competition association assay.
The target in a further assay is T3, Adenosine receptor A1 (Homo sapiens, UniProt P30542).
T3 sequence (P30542 whole entry): T1 sequence (whole entry)
The assay can be described thus: Agonist activity at human adenosine A1 receptor expressed in CHO cell membranes by [35S]GTPgammaS binding assay. Format: functional. The essentials:
as §1

In assay [6] the target is T4, Adenosine receptor A3 (Homo sapiens) (UniProt P0DMS8).
T4 sequence (whole entry): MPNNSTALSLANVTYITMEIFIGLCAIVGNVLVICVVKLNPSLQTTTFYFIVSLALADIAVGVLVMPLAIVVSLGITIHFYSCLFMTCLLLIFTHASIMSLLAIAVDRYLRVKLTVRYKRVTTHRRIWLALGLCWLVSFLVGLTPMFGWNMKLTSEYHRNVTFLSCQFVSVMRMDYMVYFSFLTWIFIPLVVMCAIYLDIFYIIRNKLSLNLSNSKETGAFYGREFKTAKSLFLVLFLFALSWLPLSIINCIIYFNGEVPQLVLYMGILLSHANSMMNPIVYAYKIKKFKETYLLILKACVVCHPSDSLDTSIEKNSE
Description: Displacement of [3H]PSB11 from human adenosine A3 receptor expressed in CHO cell membranes at 1 uM by competition association assay. The method, boiled down:
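Single-point screen at 1 µM measuring displacement of specific [3H]PSB11 binding on CHO cell membranes stably expressing human A3 receptors.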

Assay [7] addresses T1, Adenosine receptor A1 (Homo sapiens). The assay can be described thus: Displacement of [3H]DPCPX from human adenosine A1 receptor expressed in CHO cell membranes assessed as kinetic rate index by measuring ratio of binding at earlier and later time points by competition association assay. The method, boiled down: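 Dual-point competition association assay with [3H]DPCPX on CHO membranes stably expressing hA1. Specific binding is read at two time points in the presence of the test ligand. KRI is the ratio of binding at the earlier to the later time point (n = 2; both values reported).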

Assay [8] has the same target. The assay can be described thus: Displacement of [3H]DPCPX from human adenosine A1 receptor expressed in CHO cell membranes assessed as residence time by competition association assay. The essentials: (§2)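 Competition association assay on CHO cell membranes stably expressing hA1, with [3H]DPCPX as tracer. kon and koff come from these association curves (n ≥ 3, ± SEM). Residence time is shown alongside koff and corresponds to 1/koff in minutes.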

Assay [9] has the same target. Description: Displacement of [3H]DPCPX from human adenosine A1 receptor expressed in CHO cell membranes assessed as dissociation rate constant by competition association assay. The essentials:
as §2

The target is the same in assay [10]. The assay can be described thus: Displacement of [3H]DPCPX from human adenosine A1 receptor expressed in CHO cell membranes assessed as association rate constant by competition association assay. The essentials: as §2

Where only a bound is given, the exact number is not on record here.

What is called Emax is the size of the effect at its maximum, as opposed to the concentration needed. For orientation: inhibition means the percentage by which the read-out fell short of the control. Read a high inhibition as strong suppression. As a reminder, the EC50 is the concentration needed to bring the measured effect to its halfway point. A low value points to a more potent agent.

`COc1ccc(-c2c(C#N)c(N)nc(SCc3csc(N4CCOCC4)n3)c2C#N)cc1` yielded an Emax in [1] of 104%. In assay [2], the Selectivity ratio is above 100. Also, the inhibition was 0% in assay [3], 0% in [4], above 80% in assay [5] and 51% in assay [6]. In addition, the EC50 on Adenosine receptor A1 worked out at 1.9 nM. Moreover, the Ratio in assay [7] was determined as 1.12.
Compound `COc1ccc(-c2c(C#N)c(N)nc(SCc3csc(-c4ccccn4)n3)c2C#N)cc1` returned a maximal response (Emax) in assay [1] of 99%. Also, the Selectivity ratio in assay [2] was above 100. Also, the inhibition in assay [3] was 0%; in assay [4] it was 0%; in assay [5] it was above 80%; in [6], 22%. The EC50 at Adenosine receptor A1 came to 7.6 nM. Moreover, the Ratio in assay [7] is 1.08.
In assay [1], `COc1ccc(-c2c(C#N)c(N)nc(SCc3csc(-c4ccccc4)n3)c2C#N)cc1` yielded an Emax of 105%. Besides, the Selectivity ratio in assay [2] is above 100. Moreover, the inhibition in assay [3] is 0%; in assay [4], 63%; in [5] it was above 80%; in assay [6] it was 27%. For the same compound, at Adenosine receptor A1, the EC50 worked out at 1.9 nM. Also, in assay [7], the Ratio stood at 1.23.
Compound `COc1ccc(-c2c(C#N)c(N)nc(SCc3cscn3)c2C#N)cc1` registered an Emax in assay [1] of 55%. Further, the Selectivity ratio in [2] is above 100. For the same compound, the inhibition in assay [3] was found to be 0%; in assay [6], 50%. The compound also registered a concentration for a half-maximal effect (EC50) at Adenosine receptor A1 of 1.5 nM. For the same compound, in assay [7], the Ratio amounted to 1.
Compound `N#Cc1c(N)nc(SCc2csc(-c3ccc(Cl)cc3)n2)c(C#N)c1-c1ccc(OCCO)cc1` [CAPADENOSON] displayed an Emax in assay [1] of 97%. In assay [2], the Selectivity ratio was above 100. The TIME in [8] stood at 0.463 h. Moreover, the figures for the K in assay [9] and in assay [10] were 0.036 min⁻¹ and 2.4 ×10⁷ /M/min, respectively. The inhibition was 0% in [3], 2.5% in assay [4], above 80% in assay [5] and 1.2% in [6]. Moreover, the concentration for a half-maximal effect (EC50) at Adenosine receptor A1 amounted to 1.1 nM. Moreover, the Ratio in [7] came out at 1.42.
`COc1ccc(-c2c(C#N)c(N)nc(SCc3csc(-c4ccc(Cl)cc4)n3)c2C#N)cc1` registered a maximal effect (Emax) in assay [1] of 83%. The Selectivity ratio in assay [2] was above 100. The TIME in assay [8] worked out at 2.2 h. Moreover, the figures for the K in assay [9] and in [10] were 0.0076 min⁻¹ and 2.6 ×10⁶ /M/min, respectively. For the same compound, the inhibition in assay [3] was 5.8%; in assay [4] it was 20%; in assay [5] it was above 80%; in [6], 19%. For the same compound, on Adenosine receptor A1, the EC50 came to 2.9 nM. Also, the Ratio in [7] turned out to be 2.55.

Values taken from ChEMBL document CHEMBL3612021, “Structure-kinetics relationships of Capadenoson derivatives as adenosine A1 receptor agonists” (Eur J Med Chem, 2015).
